Source: ChEMBL document CHEMBL1944511, “Bakuchiol derivatives as novel and potent cytotoxic agents: a report” (Eur J Med Chem, 2012)

What was measured:
Format in all cases: functional
[1] = system: MCF7; assay: Growth inhibition of human MCF7 cells at 50 uM after 48 hrs by sulpharhodamine B assay; conditions: MCF7, 48 h, read-out: GI
How it was run: (§1)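 This is the SRB protein-stain assay on adherent cells in RPMI-1640/MEM with 10% FCS. Each compound in DMSO (vehicle <0.2%) was applied at a single fixed concentration for 48 h. Cells were fixed with TCA and stained with SRB, and the dye was solubilised in Tris and read at 570/620 nm. Percent growth inhibition is relative to vehicle-treated controls, reported as mean ± SD of three experiments run in triplicate.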

[2] = system: A549; assay: Growth inhibition of human A549 cells at 50 uM after 48 hrs by sulpharhodamine B assay; conditions: A549, 48 h, read-out: GI; how it was run: as §1
[3] = system: PC-3; assay: Growth inhibition of human PC3 cells at 50 uM after 48 hrs by sulpharhodamine B assay; conditions: PC-3, 48 h, read-out: GI
How it was run: (§2)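 Cells grown in RPMI-1640/MEM with 10% FCS, penicillin/streptomycin, 37 °C, 5% CO2. Seeded in 96-well plates, allowed to adhere overnight, then exposed 48 h to analogs in DMSO (vehicle <0.2% in controls). TCA-fixed, stained with 0.4% SRB in 1% acetic acid, dye solubilized in 10 mM Tris base, OD 570 nm (ref 620 nm). Mean ± SD of three experiments run in triplicate.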

[4] = system: OVCAR-5; assay: Growth inhibition of human OVCAR5 cells at 50 uM after 48 hrs by sulpharhodamine B assay; conditions: OVCAR-5, 48 h, read-out: GI; how it was run: as §1
[5] = system: IMR-32; assay: Growth inhibition of human IMR32 cells at 50 uM after 48 hrs by sulpharhodamine B assay; conditions: IMR-32, 48 h, read-out: GI; how it was run: as §1
[6] = system: HeLa; assay: Growth inhibition of human HeLa cells at 50 uM after 48 hrs by sulpharhodamine B assay; conditions: read-out: GI; how it was run: as §1
[7] = system: THP-1; assay: Growth inhibition of human THP1 cells at 50 uM after 48 hrs by sulpharhodamine B assay; conditions: THP-1, 48 h, read-out: GI; how it was run: as §2
[8] = system: MCF7; assay: Growth inhibition of human MCF7 cells at 30 uM after 48 hrs by sulpharhodamine B assay; conditions: MCF7, 48 h, read-out: GI; how it was run: as §1
[9] = system: A549; assay: Growth inhibition of human A549 cells at 30 uM after 48 hrs by sulpharhodamine B assay; conditions: A549, 48 h, read-out: GI; how it was run: as §1
[10] = system: PC-3; assay: Growth inhibition of human PC3 cells at 30 uM after 48 hrs by sulpharhodamine B assay; conditions: PC-3, 48 h, read-out: GI; how it was run: as §2
[11] = system: OVCAR-5; assay: Growth inhibition of human OVCAR5 cells at 30 uM after 48 hrs by sulpharhodamine B assay; conditions: OVCAR-5, 48 h, read-out: GI; how it was run: as §1
[12] = system: IMR-32; assay: Growth inhibition of human IMR32 cells at 30 uM after 48 hrs by sulpharhodamine B assay; conditions: IMR-32, 48 h, read-out: GI; how it was run: as §1
[13] = system: HeLa; assay: Growth inhibition of human HeLa cells at 30 uM after 48 hrs by sulpharhodamine B assay; conditions: read-out: GI; how it was run: as §1
[14] = system: THP-1; assay: Growth inhibition of human THP1 cells at 30 uM after 48 hrs by sulpharhodamine B assay; conditions: THP-1, 48 h, read-out: GI; how it was run: as §2
[15] = system: HEp-2; assay: Growth inhibition of human Hep2 cells at 50 uM after 48 hrs by sulpharhodamine B assay; conditions: HEp-2, 48 h, read-out: GI; how it was run: as §1
[16] = system: HEp-2; assay: Growth inhibition of human Hep2 cells at 30 uM after 48 hrs by sulpharhodamine B assay; conditions: HEp-2, 48 h, read-out: GI; how it was run: as §1

Row | SMILES | inhibition of growth at 50 µM [1] [%] | inhibition of growth at 50 µM [2] [%] | inhibition of growth at 50 µM [3] [%] | inhibition of growth at 50 µM [4] [%] | inhibition of growth at 50 µM [5] [%] | inhibition of growth at 50 µM [6] [%] | inhibition of growth at 50 µM [7] [%] | inhibition of growth at 30 µM [8] [%] | inhibition of growth at 30 µM [9] [%] | inhibition of growth at 30 µM [10] [%] | inhibition of growth at 30 µM [11] [%] | inhibition of growth at 30 µM [12] [%] | inhibition of growth at 30 µM [13] [%] | inhibition of growth at 30 µM [14] [%] | inhibition of growth at 50 µM [15] [%] | inhibition of growth at 30 µM [16] [%]
1 | CCCOc1ccc(/C=C/[C@@](C)(/C=C/c2ccc(O)cc2)CCC=C(C)C)cc1Cl | 47 | 5 | 7 | 12 | 8 | 4 | 20 | – | – | – | – | – | – | – | – | –
2 | CC(C)=CCC[C@](C)(/C=C/c1ccc(O)cc1)/C=C/c1ccc(F)cc1 | 28 | 31 | 33 | 29 | 37 | 43 | 60 | – | – | – | – | – | – | – | – | –
3 | C=C[C@@](C)(/C=C/c1ccc(O)c([N+](=O)[O-])c1)CCC=C(C)C | 49 | 52 | 52 | 55 | 50 | 49 | 55 | – | – | – | – | – | – | – | – | –
4 | CC(C)=CCCC(C)(/C=C/c1ccc(O)cc1)/C=C/c1ccc(O)cc1 | 31 | 33 | 32 | 33 | 30 | 32 | 66 | – | – | – | – | – | – | – | – | –
5 | C=C[C@@](C)(/C=C/c1ccc(OC(=O)CCCCCCCCCCCCCCC)cc1)CCC=C(C)C | 24 | 61 | 62 | 64 | 54 | 51 | 62 | – | – | – | – | – | – | – | – | –
6 | C=C[C@@](C)(/C=C/c1ccc(OC(=O)CCCCC)cc1)CCC=C(C)C | 18 | 58 | 28 | 13 | 19 | 50 | 54 | – | – | – | – | – | – | – | – | –
7 | C=C[C@@](C)(/C=C/c1ccc(OC(=O)CCCC)cc1)CCC=C(C)C | 25 | 38 | 42 | 3 | 21 | 23 | 15 | – | – | – | – | – | – | – | – | –
8 | COc1ccc(/C=C/[C@@](C)(/C=C/c2ccc(O)cc2)CCC=C(C)C)cc1CO | 42 | 41 | 39 | 38 | 34 | 36 | 58 | – | – | – | – | – | – | – | – | –
9 | CC(C)=CCC[C@@](C)(/C=C/c1ccc(N)cc1)/C=C/c1ccc(O)cc1 | 48 | 57 | 59 | 16 | 28 | 27 | 51 | 28 | 33 | 15 | 8 | 14 | 5 | 32 | 46 | 32
10 | C=C[C@@](C)(/C=C/c1ccc(O)cc1)CC/C=C(/C)C=O | 12 | 35 | 51 | 22 | 53 | 40 | 54 | – | – | – | – | – | – | – | – | –
11 | CC[C@](C)(CCCC(C)C)CCc1ccc(O)cc1 | 46 | 49 | 40 | 43 | 53 | 42 | 58 | – | – | – | – | – | – | – | – | –
12 | C=C[C@@](C)(/C=C/c1ccc(OC(=O)CCCCCCCCC)cc1)CCC=C(C)C | 10 | 48 | 50 | 42 | 52 | 50 | 52 | 12 | 33 | 27 | 29 | 22 | 24 | 39 | 30 | 16
13 | C=C[C@@](C)(/C=C/c1ccc(O)c(N)c1)CCC=C(C)C | 17 | 41 | 28 | 33 | 39 | 48 | 48 | – | – | – | – | – | – | – | – | –
14 | C=C[C@@](C)(/C=C/c1ccc(OC(=O)CCC)cc1)CCC=C(C)C | 20 | 50 | 38 | 41 | 54 | 36 | 54 | – | – | – | – | – | – | – | – | –
15 | C=C[C@@](C)(/C=C/c1ccc(OC)cc1)CCC=C(C)C | 18 | 12 | 44 | 37 | 30 | 43 | 45 | 37 | 34 | 31 | 29 | 23 | 28 | 29 | 40 | 22
16 | COc1ccc(/C=C/C(C)(/C=C/c2ccc(OC)cc2)CCC=C(C)C)cc1 | 13 | 15 | 29 | 25 | 27 | 11 | 62 | – | – | – | – | – | – | – | – | –
17 | C=C[C@@](C)(/C=C/c1ccc(OC(=O)CCCCCCC)cc1)CCC=C(C)C | 12 | 15 | 22 | 42 | 51 | 53 | 62 | – | – | – | – | – | – | – | – | –
18 | COc1ccccc1/C=C/[C@@](C)(/C=C/c1ccc(O)cc1)CCC=C(C)C | 42 | 10 | 46 | 38 | 68 | 50 | 62 | – | – | – | – | – | – | – | – | –
19 | C=C[C@@](C)(/C=C/c1ccc(O)cc1)CCC1OC1(C)C (stereo not given in full) | 33 | 44 | 46 | 12 | 59 | 32 | 52 | – | – | – | – | – | – | – | – | –
20 | COc1ccc(/C=C/[C@@](C)(/C=C/c2ccc(O)cc2)CCC=C(C)C)cc1 | 55 | 40 | 50 | 20 | 6 | 20 | 52 | – | – | – | – | – | – | – | – | –
21 | CC[C@](C)(CCCC(C)C)CCc1cc(Br)c(O)c(Br)c1 | 42 | 40 | 50 | 8 | 21 | 42 | 51 | – | – | – | – | – | – | – | – | –
22 | C=C[C@@](C)(/C=C/c1ccc(OC(=O)CC)cc1)CCC=C(C)C | 23 | 42 | 54 | 52 | 63 | 48 | 60 | – | – | – | – | – | – | – | – | –
23 | COc1ccc(/C=C/[C@@](C)(/C=C/c2ccc(O)cc2)CCC=C(C)C)cc1C=O | 36 | 32 | 34 | 33 | 35 | 31 | 45 | – | – | – | – | – | – | – | – | –
24 | CC[C@](C)(CCCC(C)C)CCc1ccc(O)c(I)c1 | 40 | 12 | 8 | 11 | 21 | 43 | 58 | – | – | – | – | – | – | – | – | –
